From ChEMBL document CHEMBL1153955, “Indolylarylsulfones bearing natural and unnatural amino acids. Discovery of potent inhibitors of HIV-1 non-nucleoside wild type and resistant mutant strains reverse transcriptase and coxsackie B4 virus” (J Med Chem, 2009)

Key:
Human alphaherpesvirus 2 = test: Antiviral activity against HSV2 G in human HEL cells assessed as protection against virus-induced cytopathicity; type: functional, organism-based; settings: Human alphaherpesvirus 2, strain G
Method in brief: (§1)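 Confluent cell monolayers inoculated with 100 CCID₅₀ virus. After 1-2 h adsorption, residual virus removed and cultures incubated with varying compound concentrations. Cytopathicity scored once it reached completion in untreated infected controls. EC₅₀ = dose reducing virus-induced cytopathogenicity by 50%.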

[1] = Cytotoxicity against african green monkey Vero cells assessed as drug level causing microscopically detectable alteration of normal cell morphology after 3 days; type: cell-based; settings: chlorocebus sabaeus
Method in brief: (§2)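 Serial compound dilutions added to confluent HeLa or Vero monolayers. MCC = minimum concentration causing microscopically detectable alteration of cell morphology after 3 days of incubation.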

Influenza A virus [2] = test: Antiviral activity against influenza H1N1 virus in MDCK cells assessed as reduction of virus-induced cytopathicity by visual cytopathic effect scoring method; type: functional, organism-based
Influenza A virus H3N2 [3] = test: Antiviral activity against influenza H3N2 virus in MDCK cells assessed as reduction of virus-induced cytopathicity by visual cytopathic effect scoring method; type: functional, organism-based
Punta Toro virus = test: Antiviral activity against Punta Toro virus in african green monkey Vero cells assessed as protection against virus-induced cytopathicity; type: functional, organism-based; method in brief: as §1
[4] = Cytotoxicity against human HEL cells assessed as drug level causing microscopically detectable alteration of normal cell morphology after 3 days; type: cell-based
[5] = Antiproliferative activity against human Molt4/C8 cells after 3 days; type: cell-based; settings: MOLT-4, 72 h
Method in brief: (§3)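 Cells seeded at 5 × 10⁴ to 7.5 × 10⁴ cells/200 µL with or without serial compound dilutions; incubated at 37 °C for 2 days (L1210) or 3 days (Molt4/C8, CEM). Cell numbers counted with a Coulter counter. CC₅₀ = concentration reducing proliferation by 50% versus untreated controls, read from plots of cell number (% of control) against concentration. Means of at least two independent experiments.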

Human alphaherpesvirus 1 [6] = test: Antiviral activity against HSV1 KOS in human HEL cells assessed as protection against virus-induced cytopathicity; type: functional, organism-based; settings: Human alphaherpesvirus 1, KOS
Human respirovirus 3 = test: Antiviral activity against Parainfluenza virus type 3 in african green monkey Vero cells assessed as protection against virus-induced cytopathicity; type: functional, organism-based; settings: Human respirovirus 3, Vero; method in brief: as §1
[7] = Cytotoxicity against MDCK cells assessed as drug level causing microscopically detectable alteration of normal cell morphology; type: cell-based, Canis lupus familiaris; settings: dog
Human alphaherpesvirus 1 [8] = test: Antiviral activity against thymidine kinase deficient and acyclovir resistant HSV1 KOS in human HEL cells assessed as protection against virus-induced cytopathicity; type: functional, organism-based; settings: Human alphaherpesvirus 1, KOS
Felid alphaherpesvirus 1 = test: Antiviral activity against Feline herpesvirus in feline […] cells assessed as inhibition of virus-induced cytopathicity; type: functional, organism-based
[9] = Cytotoxicity against MDCK cells by MTS assay; type: cell-based, Canis lupus familiaris; settings: dog
[10] = Cytotoxicity against feline CRFK cells by MTS assay; type: cell-based, Felis catus; settings: cat
[11] = molecular target: Human immunodeficiency virus type 1 reverse transcriptase (Human immunodeficiency virus 1, UniProt Q72547, K103N); test: Inhibition of HIV1 reverse transcriptase p66/p51 K103N mutant; settings: read-out: IC50
Method in brief: (§4)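 Substrate was 0.5 µg poly(rA)/oligo(dT) 10:1 (0.3 µM 3′-OH ends) with 10 µM [³H]dTTP, at 37 °C. Acid-precipitable radioactivity was counted on GF/C filters after TCA washes.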

Influenza A virus [12] = test: Antiviral activity against influenza H1N1 virus in MDCK cells assessed as reduction of virus-induced cytopathicity by MTS method; type: functional, organism-based; settings: Influenza A virus, H1N1, MDCK
Influenza B virus [13] = test: Antiviral activity against influenza B virus in MDCK cells assessed as reduction of virus-induced cytopathicity by MTS method; type: functional, organism-based
[14] = tested on: Vesicular stomatitis virus; test: Antiviral activity against VSV in human HEL cells assessed as protection against virus-induced cytopathicity; type: functional, organism-based
Coxsackievirus B4 [15] = test: Antiviral activity against Coxsackievirus B4 in african green monkey Vero cells assessed as protection against virus-induced cytopathicity; type: functional, organism-based; settings: Enterovirus B; method in brief: as §1
[16] = tested on: Human immunodeficiency virus 1; test: Antiviral activity against HIV1 3B in human CEM cells assessed as protection against virus-induced cytopathicity after 4 days; type: functional, organism-based; settings: Human immunodeficiency virus 1, 3B, CCRF-CEM, 96 h
Method in brief: (§5)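 CEM cells (~3 × 10⁵ cells/mL) infected with ~100 CCID₅₀ per mL of HIV-1 (IIIB) or HIV-2 (ROD), then seeded into wells containing compound dilutions. After 4 days at 37 °C, syncytium (giant cell) formation was examined microscopically. EC₅₀ = concentration protecting CEM cells from HIV cytopathicity by 50%.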

Influenza A virus H3N2 [17] = test: Antiviral activity against influenza H3N2 virus in MDCK cells assessed as reduction of virus-induced cytopathicity by MTS method; type: functional, organism-based
[18] = tested on: Human immunodeficiency virus 2; test: Antiviral activity against HIV2 ROD in human CEM cells assessed as protection against virus-induced cytopathicity after 4 days; type: functional, organism-based; settings: Human immunodeficiency virus 2, ROD, CCRF-CEM, 96 h; method in brief: as §5
[19] = tested on: Mammalian orthoreovirus 1; test: Antiviral activity against Reovirus 1 in african green monkey Vero cells assessed as protection against virus-induced cytopathicity; type: functional, organism-based; settings: Mammalian orthoreovirus 1, Vero; method in brief: as §1
Sindbis virus = test: Antiviral activity against Sindbis virus in african green monkey Vero cells assessed as protection against virus-induced cytopathicity; type: functional, organism-based; method in brief: as §1
Influenza B virus [20] = test: Antiviral activity against influenza B virus in MDCK cells assessed as reduction of virus-induced cytopathicity by visual cytopathic effect scoring method; type: functional, organism-based
Vaccinia virus = test: Antiviral activity against Vaccinia virus Lederle in human HEL cells assessed as protection against virus-induced cytopathicity; type: functional, organism-based; settings: Orthopoxvirus vaccinia
[21] = Cytotoxicity against human HeLa cells assessed as drug level causing microscopically detectable alteration of normal cell morphology after 3 days; type: cell-based; method in brief: as §2
Feline coronavirus = test: Antiviral activity against Feline coronavirus in feline […] cells assessed as inhibition of virus-induced cytopathicity; type: functional, organism-based; settings: Alphacoronavirus 1
[22] = molecular target: Human immunodeficiency virus type 1 reverse transcriptase (Human immunodeficiency virus 1, UniProt Q72547); test: Inhibition of HIV1 reverse transcriptase p66/p51; settings: read-out: IC50
[23] = tested on: Vesicular stomatitis virus; test: Antiviral activity against VSV in human HeLa cells assessed as protection against virus-induced cytopathicity; type: functional, organism-based
CCRF-CEM = test: Antiproliferative activity against human CEM cells after 3 days; type: cell-based; settings: 72 h; method in brief: as §3
[24] = tested on: Respiratory syncytial virus; test: Antiviral activity against RSV Long in human HeLa cells assessed as protection against virus-induced cytopathicity; type: functional, organism-based; method in brief: as §1
[25] = molecular target: Human immunodeficiency virus type 1 reverse transcriptase (Human immunodeficiency virus 1, UniProt Q72547, Y181I); test: Inhibition of HIV1 reverse transcriptase p66/p51 Y181I mutant; settings: read-out: IC50; method in brief: as §4
L1210 = test: Antiproliferative activity against mouse L1210 cells after 2 days; type: cell-based; settings: L1210, 48 h; method in brief: as §3
[26] = molecular target: Human immunodeficiency virus type 1 reverse transcriptase (Human immunodeficiency virus 1, UniProt Q72547, L100I); test: Inhibition of HIV1 reverse transcriptase p66/p51 L100I mutant; settings: read-out: IC50; method in brief: as §4
Coxsackievirus B4 [27] = test: Antiviral activity against Coxsackievirus B4 in human HeLa cells assessed as protection against virus-induced cytopathicity; type: functional, organism-based; settings: Enterovirus B; method in brief: as §1

SMILES | EC50 (Human alphaherpesvirus 2) | MCC at 72 h [1] | EC50 (Influenza A virus [2]) | EC50 (Influenza A virus H3N2 [3]) | EC50 (Punta Toro virus) | MCC at 72 h [4] | IC50 [5] | EC50 (Human alphaherpesvirus 1 [6]) | EC50 (Human respirovirus 3) | MCC [7] | EC50 (Human alphaherpesvirus 1 [8]) | EC50 (Felid alphaherpesvirus 1) | CC50 [9] | CC50 [10] | IC50 [11] | EC50 (Influenza A virus [12]) | EC50 (Influenza B virus [13]) | EC50 [14] | EC50 (Coxsackievirus B4 [15]) | EC50 [16] | also measured
Cc1cc(C)cc(S(=O)(=O)c2c(C(=O)NC(C)CC(N)=O)[nH]c3ccc(Cl)cc23)c1 (centres undefined) | > 20 µM | 100 µM | > 4 µM | > 4 µM | > 20 µM | 100 µM | 36 µM | > 20 µM | > 20 µM | 20 µM | > 20 µM | > 4 µM | 13.5 µM | 18.9 µM | 0.288 µM | > 4 µM | > 4 µM | > 20 µM | 16 µM | 0.026 µM | EC50 (Influenza A virus H3N2 [17]): > 4 µM; EC50 [18]: 30 µM; EC50 [19]: > 20 µM; EC50 (Sindbis virus): > 20 µM; EC50 (Influenza B virus [20]): > 4 µM; EC50 (Vaccinia virus): > 20 µM; MCC at 72 h [21]: ≥ 20 µM; EC50 (Feline coronavirus): > 4 µM; IC50 [22]: 0.12 µM; EC50 [23]: > 20 µM; IC50 (CCRF-CEM): 32 µM; EC50 [24]: > 20 µM; IC50 [25]: 4.14 µM; IC50 (L1210): 48 µM; IC50 [26]: 0.252 µM; EC50 (Coxsackievirus B4 [27]): 4.5 µM
Cc1cc(C)cc(S(=O)(=O)c2c(C(N)=O)[nH]c3ccc(Cl)c(F)c23)c1 | > 20 µM | > 100 µM | > 4 µM | > 4 µM | > 100 µM | > 100 µM | 14 µM | > 20 µM | > 100 µM | 20 µM | > 20 µM | > 100 µM | 40.6 µM | > 100 µM | 0.006 µM | > 4 µM | > 4 µM | > 20 µM | 100 µM | 0.001 µM | EC50 (Influenza A virus H3N2 [17]): > 4 µM; EC50 [18]: > 10 µM; EC50 [19]: > 100 µM; EC50 (Sindbis virus): > 100 µM; EC50 (Influenza B virus [20]): > 4 µM; EC50 (Vaccinia virus): > 20 µM; MCC at 72 h [21]: > 100 µM; EC50 (Feline coronavirus): > 100 µM; IC50 [22]: 0.003 µM; EC50 [23]: > 100 µM; IC50 (CCRF-CEM): > 28 µM; EC50 [24]: > 100 µM; IC50 [25]: 0.029 µM; IC50 (L1210): 46 µM; IC50 [26]: 0.002 µM; EC50 (Coxsackievirus B4 [27]): 27 µM
Cc1cc(C)cc(S(=O)(=O)c2c(C(=O)NC(C)CS(N)(=O)=O)[nH]c3ccc(Cl)c(F)c23)c1 (centres undefined) | > 4 µM | 100 µM | > 4 µM | > 4 µM | > 20 µM | 20 µM | 12 µM | > 4 µM | > 20 µM | 20 µM | > 4 µM | > 4 µM | 7.3 µM | 15 µM | 0.003 µM | > 4 µM | > 4 µM | > 4 µM | 12 µM | 0.0039 µM | EC50 (Influenza A virus H3N2 [17]): > 4 µM; EC50 [18]: > 10 µM; EC50 [19]: > 20 µM; EC50 (Sindbis virus): 20 µM; EC50 (Influenza B virus [20]): > 4 µM; EC50 (Vaccinia virus): > 4 µM; MCC at 72 h [21]: 20 µM; EC50 (Feline coronavirus): > 4 µM; IC50 [22]: 0.036 µM; EC50 [23]: > 4 µM; IC50 (CCRF-CEM): 16 µM; EC50 [24]: > 4 µM; IC50 [25]: > 40 µM; IC50 (L1210): 18 µM; IC50 [26]: 0.267 µM; EC50 (Coxsackievirus B4 [27]): > 4 µM
Cc1cc(C)cc(S(=O)(=O)c2c(C(=O)NC(C)CC(N)=O)[nH]c3ccc(Br)cc23)c1 (centres undefined) | > 4 µM | ≥ 20 µM | > 4 µM | > 4 µM | > 20 µM | 20 µM | 16 µM | > 4 µM | > 20 µM | ≥ 4 µM | > 4 µM | > 4 µM | 79 µM | 11.1 µM | 0.321 µM | > 4 µM | > 4 µM | > 4 µM | > 20 µM | 0.0015 µM | EC50 (Influenza A virus H3N2 [17]): > 4 µM; EC50 [18]: > 10 µM; EC50 [19]: > 20 µM; EC50 (Sindbis virus): > 20 µM; EC50 (Influenza B virus [20]): > 4 µM; EC50 (Vaccinia virus): > 4 µM; MCC at 72 h [21]: ≥ 20 µM; EC50 (Feline coronavirus): > 4 µM; IC50 [22]: 0.081 µM; EC50 [23]: > 20 µM; IC50 (CCRF-CEM): 18 µM; EC50 [24]: > 20 µM; IC50 [25]: 15.8 µM; IC50 (L1210): 16 µM; IC50 [26]: 0.296 µM; EC50 (Coxsackievirus B4 [27]): ≥ 20 µM
